Test results published in ChEMBL document CHEMBL1134793, “Investigation of the selectivity of oxymorphone- and naltrexone-derived ligands via site-directed mutagenesis of opioid receptors: exploring the "address" recognition locus” (J Med Chem, 2001).

Key:
Type in all cases: cell-based, HEK293
Mu-type opioid receptor [1] = molecular target: Mu-type opioid receptor (Rattus norvegicus, UniProt P33535, K303E); test: Displacement of [3H]- diprenorphine from mu-K303E-receptor expressed in HEK 293 cells
Chain of Mu-type opioid receptor (Rattus norvegicus, UniProt P33535, K303E) (P33535 whole entry K303E): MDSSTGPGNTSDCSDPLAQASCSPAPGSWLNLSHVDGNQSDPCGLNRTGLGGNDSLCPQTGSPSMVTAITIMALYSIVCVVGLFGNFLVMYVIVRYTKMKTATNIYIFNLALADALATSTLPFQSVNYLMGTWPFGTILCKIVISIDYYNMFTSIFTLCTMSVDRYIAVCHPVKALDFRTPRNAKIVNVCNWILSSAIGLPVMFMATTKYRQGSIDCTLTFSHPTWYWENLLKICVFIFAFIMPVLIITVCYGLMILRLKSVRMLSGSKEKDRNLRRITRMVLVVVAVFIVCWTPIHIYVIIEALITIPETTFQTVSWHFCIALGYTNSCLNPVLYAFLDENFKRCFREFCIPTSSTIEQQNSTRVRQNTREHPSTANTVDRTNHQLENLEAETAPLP

Mu-type opioid receptor [2] = molecular target: Mu-type opioid receptor (Rattus norvegicus, UniProt P33535, W318A); test: Displacement of [3H]- diprenorphine from mu-W318A-receptor expressed in HEK 293 cells
Chain of Mu-type opioid receptor (Rattus norvegicus, UniProt P33535, W318A) (P33535 whole entry W318A): as the sequence (P33535 whole entry K303E) above, with E303K, W318A counted along it

[3] = molecular target: Kappa-type opioid receptor (Rattus norvegicus, UniProt P34975, Y312A); test: Displacement of [3H]diprenorphine from k-Y312A-receptor expressed in HEK 293 cells
Chain of Kappa-type opioid receptor (Rattus norvegicus, UniProt P34975, Y312A) (P34975 whole entry Y312A): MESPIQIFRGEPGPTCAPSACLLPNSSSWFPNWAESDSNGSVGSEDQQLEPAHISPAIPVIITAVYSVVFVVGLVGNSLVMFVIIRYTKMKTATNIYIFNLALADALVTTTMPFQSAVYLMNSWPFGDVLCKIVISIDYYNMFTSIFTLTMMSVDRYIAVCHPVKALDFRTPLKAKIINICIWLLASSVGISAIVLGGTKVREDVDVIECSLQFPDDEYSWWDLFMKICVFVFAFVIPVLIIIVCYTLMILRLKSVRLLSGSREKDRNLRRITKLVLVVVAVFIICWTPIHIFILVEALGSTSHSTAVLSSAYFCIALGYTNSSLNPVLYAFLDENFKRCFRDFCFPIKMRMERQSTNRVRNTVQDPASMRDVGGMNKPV

[4] = molecular target: Delta-type opioid receptor (Mus musculus, UniProt P32300); test: Displacement of [3H]- diprenorphine from delta receptor expressed in HEK 293 cells
Chain of Delta-type opioid receptor (Mus musculus, UniProt P32300) (P32300 whole entry): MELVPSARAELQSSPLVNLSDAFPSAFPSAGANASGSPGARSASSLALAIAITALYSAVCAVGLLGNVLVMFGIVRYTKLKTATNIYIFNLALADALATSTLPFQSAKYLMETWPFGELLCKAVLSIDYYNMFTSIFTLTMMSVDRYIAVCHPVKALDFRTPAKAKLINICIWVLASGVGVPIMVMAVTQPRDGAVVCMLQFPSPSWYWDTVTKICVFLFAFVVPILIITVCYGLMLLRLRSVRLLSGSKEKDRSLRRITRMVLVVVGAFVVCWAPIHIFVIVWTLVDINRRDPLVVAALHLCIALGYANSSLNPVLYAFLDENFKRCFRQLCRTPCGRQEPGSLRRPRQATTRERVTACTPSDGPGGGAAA
How it was run: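 HEK-293 cells transiently transfected with wild-type or mutant receptor cDNA by calcium phosphate were harvested 60-72 h later and suspended in 25 mM HEPES, pH 7.4. […] Nonspecific binding was defined with 1 μM NTI. Bound ligand was filtered on PEI-soaked GF/B and counted.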

[5] = molecular target: Kappa-type opioid receptor (Rattus norvegicus, UniProt P34975, E297A); test: Displacement of [3H]diprenorphine from k-E297A-receptor expressed in HEK 293 cells
Chain of Kappa-type opioid receptor (Rattus norvegicus, UniProt P34975, E297A) (P34975 whole entry E297A): as the sequence (P34975 whole entry Y312A) above, with E297A, A312Y counted along it

[6] = molecular target: Delta-type opioid receptor (Mus musculus, UniProt P32300, W284E); test: Displacement of [3H]- diprenorphine from delta-W284E-receptor expressed in HEK 293 cells
Chain of Delta-type opioid receptor (Mus musculus, UniProt P32300, W284E) (P32300 whole entry W284E): as the sequence (P32300 whole entry) above, with W284E counted along it
How it was run: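 HEK-293 cells transiently transfected with wild-type or mutant receptor cDNA by calcium phosphate were harvested 60-72 h later and suspended in 25 mM HEPES, pH 7.4. Nonspecific binding was defined with 1 μM NTI. Bound ligand was filtered on PEI-soaked GF/B and counted.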

[7] = molecular target: Kappa-type opioid receptor (Rattus norvegicus, UniProt P34975); test: Displacement of [3H]diprenorphine from opioid receptor kappa 1 expressed in HEK 293 cells
Chain of Kappa-type opioid receptor (Rattus norvegicus, UniProt P34975) (P34975 whole entry): as the sequence (P34975 whole entry Y312A) above, with A312Y counted along it

Mu-type opioid receptor [8] = molecular target: Mu-type opioid receptor (Rattus norvegicus, UniProt P33535); test: Displacement of [3H]- diprenorphine from mu-receptor expressed in HEK 293 cells
Chain of Mu-type opioid receptor (Rattus norvegicus, UniProt P33535) (P33535 whole entry): as the sequence (P33535 whole entry K303E) above, with E303K counted along it

Row | Compound | Ki (Mu-type opioid receptor [1]) [nM] | Ki (Mu-type opioid receptor [2]) [nM] | Ki [3] [nM] | Ki [4] [nM] | Ki [5] [nM] | Ki [6] [nM] | Ki [7] [nM] | Ki (Mu-type opioid receptor [8]) [nM]
1 | N=C(N)Nc1ccc2[nH]c3c(c2c1)C[C@@]1(O)[C@H]2Cc4ccc(O)c5c4[C@@]1(CCN2CC1CC1)[C@H]3O5 [GUANIDINONALTRINDOLE] | 0.09 | 0.5 | 0.03 | 46.2 | 3.9 | 1.1 |  | 
2 | Oc1ccc2c3c1O[C@H]1c4[nH]c5ccccc5c4C[C@@]4(O)[C@@H](C2)N(CC2CC2)CC[C@]314 [NALTRINDOLE] |  |  | 1.23 | 0.19 | 42 | 1.82 | 25.5 | 
3 | Oc1ccc2c3c1O[C@H]1c4[nH]c5c(c4C[C@@]4(O)[C@@H](C2)N(CC2CC2)CC[C@]314)C[C@@]1(O)[C@H]2Cc3ccc(O)c4c3[C@@]1(CCN2CC1CC1)[C@H]5O4 [NORBINALTORPHIMINE] |  |  | 1.39 |  |  |  | 0.07 | 
4 | CN1CC[C@]23c4c5ccc(O)c4O[C@H]2C(=O)C2(Cc4ccccc4C2)C[C@@]3(O)[C@H]1C5 [SPIROINDANYLOXYMORPHONE] | 154 | 3.9 | 55 | 4.1 | 292 | 46.6 | 488 | 88.4
